Results of several laboratories.
Compare with care: the assays were run in different laboratories.
Effect on: cell growth or viability

For `CCSc1nc(C2CC2)cc(C(F)(F)F)n1`, the CC50 was > 60 µM (HEK-293T; ATP luminescence; 24 h).
`O=C(Cc1csc(NC(=O)c2cc3ccccc3[nH]2)n1)NN=Cc1cccc2ccccc12` (mixture of isomers) gave an IC50 of 36 µM (HepG2; MTT).
With `Clc1ccc(OC2=CC(c3ccc[nH]3)=N/C2=C\NC23CC4CC(CC(C4)C2)C3)cc1` the IC50 was 14.5 µM (HepG2; MTT; 48 h).
With `O[C@@H](CN1CCN(C(c2ccccc2)c2ccccc2)CC1)c1cc(Cl)cc2c1-c1ccc(Cl)cc1C2` the CC50 was > 50 µM (HepG2; 48 h).
For `CCS(=O)(=O)c1nc(C2CC2)cc(C(F)(F)F)n1`, the CC50 was 29 µM (HEK-293T; ATP luminescence; 24 h).
`O[C@@H](CNCCN1CCN(C(c2ccccc2)c2ccccc2)CC1)c1cc(Cl)cc2c1-c1ccc(Cl)cc1C2` has a CC50 of 27.1 µM (HepG2; MTT; 72 h).
`COc1ccccc1C(=O)/C=C/c1cn(Cc2cn(-c3ccnc4cc(Cl)ccc34)nn2)c2ccccc12` has a viability of > 90% (HepG2; MTT; 100 µM, 24 h).
`CCCCNCC(O)c1cc(Cl)cc2c1-c1ccc(Cl)cc1C2` (racemic) has a CC50 of 6.4 µM (HepG2; 48 h).
For `COc1ccc2[nH]c(C(=O)Nc3nc(CC(=O)NN=Cc4cccc5ccccc45)cs3)cc2c1` (mixture of isomers), the IC50 was 24.2 µM (HepG2; MTT).
With `CC[S+]([O-])c1nc(-c2ccccc2)cc(C(F)(F)F)n1` (stereo not shown) the CC50 was > 60 µM (HEK-293T; ATP luminescence; 24 h).
